Hits are enriched below; roughly 1.7% of the tested compounds scored in any of these assays.
IDE inh = cellular human IDE inhibition; P14735; HEK cells, FAbetaB cleavage, fluorescence polarization; inhibition, % at 5.59 µM; actives 0.41% (n = 320,000);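 active = percent inhibition above the average of all tested compounds plus 3 SD, set per screening campaign, cut at about 16% in these data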;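 also: IDE supplied by intact live HEK cells; FP after avidin binding of uncleaved biotin substrate so inhibition keeps polarization high; 0% = DMSO wells and 100% = 60 µM reference IDE inhibitor Ii1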
Target sequence (P14735 whole entry, looked up): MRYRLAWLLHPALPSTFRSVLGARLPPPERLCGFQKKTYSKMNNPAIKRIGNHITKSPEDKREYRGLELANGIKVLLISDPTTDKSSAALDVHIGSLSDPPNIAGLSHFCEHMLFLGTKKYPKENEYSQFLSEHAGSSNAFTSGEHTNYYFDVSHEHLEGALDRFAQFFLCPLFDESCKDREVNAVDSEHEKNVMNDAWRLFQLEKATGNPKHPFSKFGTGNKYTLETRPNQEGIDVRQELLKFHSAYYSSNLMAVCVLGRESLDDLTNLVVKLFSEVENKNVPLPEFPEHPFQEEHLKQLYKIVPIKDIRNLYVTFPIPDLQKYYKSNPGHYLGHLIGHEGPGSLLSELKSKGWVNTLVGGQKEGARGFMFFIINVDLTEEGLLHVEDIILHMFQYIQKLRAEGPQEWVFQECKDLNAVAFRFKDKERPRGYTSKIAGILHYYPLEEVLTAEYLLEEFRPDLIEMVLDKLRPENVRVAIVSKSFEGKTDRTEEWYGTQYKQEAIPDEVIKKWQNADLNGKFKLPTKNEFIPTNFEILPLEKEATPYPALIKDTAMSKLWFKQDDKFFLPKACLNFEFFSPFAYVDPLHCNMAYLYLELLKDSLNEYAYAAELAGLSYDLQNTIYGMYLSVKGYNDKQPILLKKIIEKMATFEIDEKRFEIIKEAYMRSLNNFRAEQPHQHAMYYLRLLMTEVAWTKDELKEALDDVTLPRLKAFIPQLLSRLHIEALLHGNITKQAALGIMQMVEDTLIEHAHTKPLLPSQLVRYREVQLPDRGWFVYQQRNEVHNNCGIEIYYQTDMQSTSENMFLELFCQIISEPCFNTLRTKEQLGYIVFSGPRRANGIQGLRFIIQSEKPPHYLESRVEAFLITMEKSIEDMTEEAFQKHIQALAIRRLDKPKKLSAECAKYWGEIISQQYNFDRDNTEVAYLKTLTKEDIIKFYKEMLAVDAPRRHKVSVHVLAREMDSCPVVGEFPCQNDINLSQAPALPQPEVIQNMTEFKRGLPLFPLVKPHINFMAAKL
Rpn11 block = inhibitors of human proteasome Rpn11 | inhibition, % at 20 µM | AID 588493 | human 26S proteasome, Ub4-pepOG fluorescence polarization; 20S core pre-blocked with epoxomicin | O00487 | actives 0.59% (n = 360,000);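 active = inhibition at 20 µM, scaled to each plate's controls, above about 33%, limit read from the data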
IDE cell activ = activators of human insulin-degrading enzyme in cells; activation, % at 5.96 µM; actives 0.073% (n = 340,000); HEK cells, FAbeta-B cleavage, fluorescence polarization; 0% vehicle, 100% cell-free pure enzyme wells; AID 493087; P14735;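 active = activation above the mean of all tested compounds plus 3 SD, set per screening campaign, cut at about 17% in these data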
HNF4A DNA FP = change in binding of human HNF4 alpha to DNA | actives 0.3% (n = 360,000) | P41235 | activity change, % at 10 µM | HNF4a-FITC DNA binding, fluorescence polarization, 1 h; in the data active = activity change above about 30%, passing the limit was not always enough
CSN deneddyl inh = CSN deneddylation inhibition; Purified CSN, SCF-Nedd8-OG deneddylation, fluorescence polarization; inhibition, % at 12.5 µM; actives 0.38% (n = 360,000); AID 651999;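 active = pattern-corrected inhibition above about 35%, with an unprinted fluorescence ratio check between 0.5 and 1.5, limit read from the data, passing the limit was not always enough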;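 also: 0% = enzyme with substrate and 100% = substrate without enzyme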
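Test system: Human Csn5 produced in HEK293T cells | Compound: 12.5 µM single point | Times: 90 min, room temperature | Signal: Fluorescence polarization readout | Read-out basis: % inhibition of substrate cleavage by Csn5 | Controls: no-enzyme wells high, enzyme-with-substrate wells low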
TPT1 inhibitor = C. albicans TPT1 enzyme inhibition; recombinant caTPT1, FP RNA substrate dephosphorylation; inhibition, % at 5 µM; actives 0.81% (n = 300,000);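 active = inhibition above the mean of all tested compounds plus 3 SD, set per screening campaign, cut at about 24% in these data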;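 also: plate controls were DMSO alone for no effect and ferristatin control at 100 nM for full effect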
Numbers without * were called inactive; i = inactive; . = no result shown; + = active, no number.

SMILES	IDE inh	Rpn11 block	IDE cell activ	HNF4A DNA FP	CSN deneddyl inh	TPT1 inhibitor
Cc1cccn2c(=O)c3cc(C(=O)NC(C)C)c(=N)n(Cc4ccncc4)c3nc12	4.0	-0.5	0.4	51.6*	2.6	-3.8
COc1cc(NS(=O)(=O)c2ccc(Br)cc2)c(OC)cc1NC(=O)c1ccco1	0.3	.	4.2	68.0*	6.8	4.7
COc1cc(-c2cc(O)c(-c3ccc4ccccc4n3)c(=O)[nH]2)cc(OC)c1OC	.	.	-5.4	134.6	57.7*	.
COC(=O)c1ccc(C)c(NC(=O)CCSc2ccc(Cl)cc2)c1	5.4	-2.0	2.4	94.9*	5.4	-3.6
O=C(COc1ccc(/C=N/NC(=O)c2ccc(O)cc2)cc1)Nc1cccc([N+](=O)[O-])c1	-1.3	14.8	6.1	-6.2	59.0*	0.0
CCOc1ccc(-c2cn(-c3ccc(OC)cc3)c(SC)n2)cc1	16.6*	-2.3	-0.7	-5.4	-0.3	0.9
C/C(=N\NC(=O)Cc1ccccc1Cl)c1cccnc1	-6.3	0.1	8.1	-2.5	0.7	1.5
Cc1ccc2nc(-c3ccc(NC(=O)CN4CCN(C(=O)c5ccco5)CC4)cc3)sc2c1	17.6*	31.9	-7.8	0.6	3.2	3.1
O=C(NNC(=O)c1cccc2ccccc12)c1ccccc1O	-6.0	-3.7	4.0	-5.7	3.4	-1.5
COCCCn1c(C(=O)Nc2ccc3c(c2)OCO3)cc2c(=O)n3cccc(C)c3nc21	.	6.0	.	28.9	41.9*	.
CCCCCCCCN1C(=O)[C@H](CC(=O)NCc2ccccc2)C[C@@]2(C(=O)OC)CC(C)(C)CC=C12	.	.	.	-6.2	4.2	.
S=c1[nH]nc(-c2ccco2)n1/N=C/C=C/c1ccco1	0.4	-0.3	-3.4	-16.2	38.2*	-0.3
N#C/C(=C\c1cccn1S(=O)(=O)c1ccccc1)S(=O)(=O)c1ccc(F)cc1	.	6.1	.	2.3	-1.8	.
CN1CCN(c2nc(-c3cccc([N+](=O)[O-])c3)nc3ccccc23)CC1	0.1	2.0	3.8	-2.5	44.0*	-2.3
CC(C)Cn1c(NCCO)nc2ccccc21	8.8	-3.3	0.2	-5.6	-3.0	-1.9
CCOC(=O)c1c(NC(=O)CC2Sc3ccc(C(F)(F)F)cc3NC2=O)sc(C)c1C (stereo not given)	-2.5	-7.0	0.7	2.2	-5.9	-0.9
Cc1ccc(NC(=O)C2C3C=CC4(CN(Cc5cccnc5)C(=O)C24)O3)cc1 (stereo not given)	7.7	1.7	18.4*	-3.0	-2.1	-3.7
CCOC(=O)c1c(N/C=C(\C#N)c2nc(-c3ccc(OC(C)=O)cc3)cs2)sc2c1CCC2	.	6.7	3.8	3.8	0.6	.
COC(=O)CCCn1cc(CN2CC(N3CCN(C4CCN(C)CC4)CC3)CS2(=O)=O)nn1 (stereo not given)	.	.	.	-2.9	1.6	.
NC(=O)c1ccsc1NC(=O)c1ccc(S(=O)(=O)N2CCCc3ccccc32)cc1	3.4	13.4	-1.8	2.5	4.0	1.9
Cc1c(-c2ccc(F)cc2)nc(N)c(C#N)c1-c1ccco1	-5.5	.	2.4	39.1*	17.5	14.8
C[C@H](O)[C@@H]1C(=O)N2CCc3c([nH]c4ccccc34)[C@@H]2C[C@@H]1N(C)C(=O)c1ccco1	.	-13.4	.	1.3	0.0	.

High-throughput results deposited in PubChem BioAssay by several laboratories.
